Screening results deposited in PubChem BioAssay by Johns Hopkins Ion Channel Center.
TRPC6 inh: blocks the mouse TRPC6 cation channel. Q61143. HEK293-TRPC6, membrane potential dye, ACh-evoked depolarization; hits give low values. B-score at 10 µM. hit rate 1.1% among 310,000;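 active means B-score under library mean minus 3 SD, initial fluorescence not abnormally high, positive integrated signal ratio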;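 further: B-score derived from integrated fluorescence ratio over the kinetic read; more negative B-score means stronger inhibition of depolarization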
Kir21 block: inhibitors of mouse Kir2.1 inward-rectifier potassium channel; P35561; HEK293-Kir2.1, FluxOR thallium flux fluorescence; hits give low values; B-score at 10 µM; hit rate 0.85% among 310,000;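 active means fluorescence ratio B-score at or below minus 3 SD of library scores, with starting-brightness B-score within 2 SD, cut at about -4.2 in these data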;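 further: channel flux triggered by added potassium and thallium sulfate stimulus; B-score of peak minus minimum fluorescence over baseline after thallium stimulus; more negative B-score means stronger Kir2.1 block with less thallium influx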
Target sequence (P35561 whole entry, looked up): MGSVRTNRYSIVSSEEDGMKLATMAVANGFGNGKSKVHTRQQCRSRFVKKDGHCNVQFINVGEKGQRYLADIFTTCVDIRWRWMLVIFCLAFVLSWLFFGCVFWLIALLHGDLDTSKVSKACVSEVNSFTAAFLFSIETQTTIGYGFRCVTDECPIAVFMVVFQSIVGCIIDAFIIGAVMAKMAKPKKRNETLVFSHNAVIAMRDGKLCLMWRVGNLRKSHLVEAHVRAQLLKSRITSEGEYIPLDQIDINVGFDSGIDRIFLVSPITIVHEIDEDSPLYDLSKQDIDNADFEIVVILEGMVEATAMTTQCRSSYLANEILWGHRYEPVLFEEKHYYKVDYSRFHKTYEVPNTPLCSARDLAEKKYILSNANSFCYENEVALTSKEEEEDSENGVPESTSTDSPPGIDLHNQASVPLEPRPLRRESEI
TRPC4 potent: TRPC4 (mouse) allosteric potentiation. Q9QUQ5. HEK293 TRPC4beta/mu-opioid, DAMGO EC20, Fluo-4 Ca2+ flux; hits give high values. B-score at 10 µM. hit rate 0.42% among 310,000;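 active means B-score of calcium response area above 5 SD of library B-scores, with initial fluorescence ratio within 5 SD of library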
TRPC6 act: mouse TRPC6 channel activation | AID 2550 | hit rate 0.13% among 310,000 | B-score at 10 µM | HEK293-TRPC6 membrane potential dye fluorescence; hits give high values;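 active means B-score of the integrated fluorescence ratio above library mean plus 3 SD, and starting fluorescence ratio within library mean plus 5 SD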;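 further: higher score means more depolarization so channel activation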
TRPC4 act: opens the mouse TRPC4 cation channel | Q9QUQ5 | HEK293 TRPC4beta/mu-opioid, Fluo4 calcium fluorescence; hits give high values | B-score at 10 µM | hit rate 0.49% among 310,000 | AID 2237;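 active means B-score above 5 SD of library B-scores, and initial fluorescence ratio not above library mean plus 5 SD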;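 further: positive B-score marks a calcium rise read as TRPC4 activation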
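Material: TRPC4beta and mu-opioid receptor HEK293 stable cells | Incubation: 45 min room-temperature Fluo4 loading, 110 s read | Detection: Kinetic Fluo4 calcium fluorescence | Measure: Integrated baseline-normalised fluorescence ratio, converted to per-well B score | Benchmarks: Low control buffer alone, high control maximal DAMGO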
TRPC4 block: TRPC4 (mouse) channel inhibition; HEK293 TRPC4beta/mu-opioid, DAMGO-evoked Fluo4 calcium flux; hits give low values; AID 2247; Q9QUQ5; hit rate 0.39% among 300,000; B-score at 10 µM;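 active means B-score over 3 SD under the library average, no early fluorescence shift, positive overall ratio signal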
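Assay system: HEK293 cells with stable TRPC4beta plus mu-opioid receptor expression. Dosing: single dose. Measured by: Fluo4 Ca2+ flux fluorescence. Also added: DAMGO in two steps, submaximal then maximal. Read-out: B score from integrated Fluo4 fluorescence ratio.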
TRPC4 sel inh 2: second check of whether TRPC6 inhibitors also affect mouse TRPC4 | AID 2776 | shares compounds with TRPC6 inh | inhibition, % at 10 µM | HEK293 TRPC4/MOR, membrane potential dye fluorescence; channel activated by saturating DAMGO dose | hit rate 42% among 920;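 active means compounds whose fluorescence signal differed from control wells by over 3 SD, either direction, in both duplicate plates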
TRPC4 spec: mouse TRPC4 off-target activity of TRPC6 inhibitors. shares compounds with TRPC6 inh. HEK293 TRPC4/mu-opioid, membrane potential fluorescence. activity change, negative = inhibition, % at 10 µM. hit rate 61% among 920. AID 2777;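 active means rise or fall in signal beyond 3 SD of buffer-only wells in both replicate plates, either sign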;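 further: integrated kinetic ratio of fluorescence range over baseline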
HEK293 MPD ctr 2-1: parental HEK293 nonspecific activity of TRPC6 inhibitors, second screen. hit rate 31% among 920. shares compounds with TRPC6 inh. parental HEK293 membrane potential dye fluorescence; maximal acetylcholine challenge after compound addition. signal change vs control, % at 10 µM;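 active means membrane potential signal moving either way by over 3 SD of the maximum-effect control, in both duplicate plates, meaning non-specific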
HEK293 MPD ctr-1: parental HEK293 nonspecific activity of TRPC6 inhibitors. shares compounds with TRPC6 inh. parental HEK293 membrane potential dye fluorescence. membrane potential signal change, % at 10 µM. hit rate 60% among 920;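 active means membrane potential signal shifting up or down by more than 3 SD of buffer-only wells, on both duplicate plates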
HEK293 MPD ctr-2: parental HEK293 nonspecific activity of TRPC6 modulators; shares compounds with TRPC6 inh; membrane potential dye fluorescence; membrane potential signal change, % at 10 µM; hit rate 51% among 2,400;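 active means membrane potential signal moves up or down beyond 5 SD from buffer-only wells, on both duplicate plates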
HEK293 MPD ctr 2-2: second check of TRPC6 modulator effects in parental HEK293 cells; hit rate 14% among 2,400; shares compounds with TRPC6 inh; inhibition, % at 10 µM; membrane potential dye fluorescence; after compound, maximal acetylcholine stimulation;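 active means membrane potential signal drops by more than 5 SD from the mean control signal, in both duplicate plates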
TRPC4 ctr mod: mouse TRPC4 off-target activity of TRPC6 modulators; hit rate 69% among 2,400; shares compounds with TRPC6 inh; HEK293 TRPC4/mu-opioid, membrane potential fluorescence; percent change from control (negative = decrease, positive = increase), % at 10 µM;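 active means membrane potential signal moved up or down beyond 5 SD of buffer control wells, in both duplicate plates, actives on both sides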
TRPC4/MOR inh 2: second check of whether TRPC6 modulators also affect mouse TRPC4. shares compounds with TRPC6 inh. HEK293 TRPC4/mu-opioid, membrane potential dye fluorescence; stimulated with maximal-effect DAMGO. inhibition, % at 10 µM. hit rate 55% among 2,400. AID 488928;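 active means drop in membrane potential signal beyond 5 SD of the control wells in both duplicate plates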;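 further: TRPC4 counter screen for TRPC6 hits run under conditions tuned for TRPC6 not TRPC4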
TRPC6 inh conf: mouse TRPC6 inhibitor confirmation | shares compounds with TRPC6 inh | inhibition, % at 10 µM | hit rate 43% among 3,300 | HEK293-TRPC6, membrane potential dye, ACh-evoked depolarization;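 active means fluorescence ratio falls more than 5 SD below the full-stimulation control mean, in both duplicate runs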;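 further: integrated fluorescence ratio of peak minus minimum over baseline after agonist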
TRPC6 act confirm: mouse TRPC6 activator confirmation | shares compounds with TRPC6 inh | HEK293-TRPC6 membrane potential dye fluorescence, FDSS | hit rate 11% among 2,800 | activation, % at 10 µM;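 active means ratio signal rise beyond 5 SD above unstimulated control wells' mean, seen in both duplicate runs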
A number is an active result. Shown are actives, neighbours in structure and some others; about 2.9% of the full set was active somewhere.

For CCC(CC)COC(=O)C(C#N)c1nc2ccccc2nc1N1CCN(CC)CC1 (stereo unspecified) the results were TRPC6 inh -9.79, Kir21 block inactive, TRPC4 potent inactive, TRPC6 act inactive, TRPC4 act inactive, TRPC4 block inactive, TRPC4 sel inh 2 49.5%, TRPC4 spec inactive, HEK293 MPD ctr 2-1 inactive, HEK293 MPD ctr-1 inactive, TRPC6 inh conf 63.4% and TRPC6 act confirm inactive.
CC(C)CCN1C(=O)CCC1(C)C(=O)NC1CCCCCC1 (stereo unspecified) was read as TRPC6 inh -5.8, Kir21 block inactive, TRPC4 potent inactive, TRPC6 act inactive, TRPC4 act inactive, TRPC4 block inactive, HEK293 MPD ctr-2 128%, HEK293 MPD ctr 2-2 inactive, TRPC4 ctr mod 26%, TRPC4/MOR inh 2 inactive and TRPC6 inh conf inactive.
`CCCCN1C2=NCCCN2c2ccccc21` gave TRPC6 inh inactive, Kir21 block inactive, TRPC4 potent inactive, TRPC6 act inactive, TRPC4 act inactive and TRPC4 block inactive.
Cc1ccc2nc(NCCCN3CCOCC3)c(C=NCCCN3CCOCC3)c(=O)n2c1 was read as TRPC6 inh -8.9, Kir21 block inactive, TRPC4 potent inactive, TRPC6 act inactive, TRPC4 act inactive, TRPC4 block inactive, HEK293 MPD ctr-2 -350%, HEK293 MPD ctr 2-2 80%, TRPC4 ctr mod -66%, TRPC4/MOR inh 2 53%, TRPC6 inh conf 64% and TRPC6 act confirm inactive.
For COc1ccccc1C(=O)Nc1ccc(-c2nnn(CC(=O)NCc3ccco3)n2)cc1 the results were TRPC6 inh inactive, Kir21 block inactive, TRPC4 potent inactive, TRPC6 act inactive, TRPC4 act inactive and TRPC4 block inactive.
For COc1ccc(CCC(C)NC2C3CC4CC(C3)CC2C4)cc1 (stereo unspecified) the results were TRPC6 inh -8.5, Kir21 block inactive, TRPC4 potent inactive, TRPC6 act inactive, TRPC4 act inactive, TRPC4 block inactive, TRPC4 sel inh 2 65.5%, TRPC4 spec 36.7%, HEK293 MPD ctr 2-1 -12.5%, HEK293 MPD ctr-1 20.9% and TRPC6 inh conf 93.7%.
For O=C(c1cccc(-n2cccc2)c1)N1CCN(S(=O)(=O)c2ccccc2)CC1 the results were TRPC6 inh -7, Kir21 block inactive, TRPC4 potent inactive, TRPC6 act inactive, TRPC4 act inactive, TRPC4 block inactive, TRPC4 sel inh 2 inactive, TRPC4 spec inactive, HEK293 MPD ctr 2-1 inactive, HEK293 MPD ctr-1 inactive, TRPC6 inh conf 66% and TRPC6 act confirm inactive.
For Cc1ccc(Cn2c(=N)n(CC(O)COc3ccccc3)c3ccccc32)cc1 (stereo unspecified) the results were TRPC6 inh -5.86, Kir21 block -8.54, TRPC4 potent inactive, TRPC6 act inactive, TRPC4 act 72, TRPC4 block inactive, HEK293 MPD ctr-2 inactive, HEK293 MPD ctr 2-2 inactive, TRPC4 ctr mod 67.5%, TRPC4/MOR inh 2 115.0% and TRPC6 inh conf 46.0%.
Screening O=C(Cc1ccccc1)NS(=O)(=O)c1ccc(N=NN2CCOCC2)cc1 returned TRPC6 inh inactive, Kir21 block inactive, TRPC4 potent inactive, TRPC6 act inactive, TRPC4 act inactive and TRPC4 block inactive.
COc1ccc(C2=NN(CCC(=O)NCc3cccs3)C(=O)CC2)cc1 was read as TRPC6 inh inactive, Kir21 block inactive, TRPC4 potent inactive, TRPC6 act inactive, TRPC4 act inactive and TRPC4 block inactive.
CCOC(=O)c1c(C)n(C)c2ccc(O)c(CN3CCCCC3)c12 was read as TRPC6 inh -8, Kir21 block inactive, TRPC4 potent inactive, TRPC6 act inactive, TRPC4 act inactive, TRPC4 block inactive, HEK293 MPD ctr-2 -172.5%, HEK293 MPD ctr 2-2 inactive, TRPC4 ctr mod -30.5%, TRPC4/MOR inh 2 59.0%, TRPC6 inh conf 65.5% and TRPC6 act confirm inactive.
`COc1ccc(CNS(=O)(=O)NCc2ccccc2)cc1` gave TRPC6 inh inactive, Kir21 block inactive, TRPC4 potent inactive, TRPC6 act inactive, TRPC4 act inactive and TRPC4 block inactive.
For N#C/C(=C\c1ccc(N2CCOCC2)o1)c1ccccc1 the results were TRPC6 inh inactive, Kir21 block inactive, TRPC4 potent inactive, TRPC6 act 18, TRPC4 act inactive, TRPC4 block inactive, HEK293 MPD ctr-2 448%, HEK293 MPD ctr 2-2 inactive, TRPC4 ctr mod 89%, TRPC4/MOR inh 2 inactive, TRPC6 inh conf inactive and TRPC6 act confirm 166%.
Screening COc1cccc(CNC(=O)CN2C(=O)COc3ccc(S(=O)(=O)N4CCCCC4)cc32)c1 returned TRPC6 inh inactive, Kir21 block inactive, TRPC4 potent inactive, TRPC6 act inactive, TRPC4 act inactive and TRPC4 block inactive.
For OCC(Cc1ccccc1)Nc1c2ccccc2nc2ccccc12 (stereo unspecified) the results were TRPC6 inh -8.99, Kir21 block -8.64, TRPC4 potent inactive, TRPC6 act inactive, TRPC4 act inactive, TRPC4 block inactive, HEK293 MPD ctr-2 inactive, HEK293 MPD ctr 2-2 inactive, TRPC4 ctr mod -88.0%, TRPC4/MOR inh 2 69.5%, TRPC6 inh conf 54.5% and TRPC6 act confirm inactive.
